Bioassay records from PubChem.
Compounds with a hit are over-represented: about 3.7% of the library has one in this group of screens.
KCNQ1 act – potentiators or activators of KCNQ1 channel, primary screen, cell-based, thallium flux, high-throughput; CHO-K1 KCNQ1, thallium flux FluxOR fluorescence; hits give high values; B-score at 10 µM; actives 0.35% (n = 310,000); AID 2648, 2010;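 active = fluorescence ratio B-score, a plate-corrected score, at least three library SD, with initial intensity B-score within 5 SD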
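Assay system: CHO-K1 cells stably expressing KCNQ1. Medium: assay buffer for compound exposure, DMSO matched across wells. Timing: 37 °C overnight plating, 90-min dark dye load, 20-min compound pretreatment. Signal: kinetic FluxOR fluorescence, 10 s baseline plus 110 s post-stimulus.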
KCNK9 inh – KCNK9 potassium channel inhibitors, primary screen, HEK293 cells, thallium flux; actives 1.2% (n = 310,000); B-score at 10 µM; FluxOR thallium flux fluorescence; hits give low values; Potassium channel subfamily K member 9 (Homo sapiens), Q9NPC2; AID 488922, 2010;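 active = ratio B-score over 3 SD below the library mean, with starting fluorescence within 5 SD of its mean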;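 note: negative B-score means less thallium flux so channel inhibition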
KCNK3 block – human KCNK3 channel inhibitors, primary screen, CHO cells, FluxOR thallium flux, B-score. Potassium channel subfamily K member 3 (Homo sapiens), O14649. FluxOR fluorescence; hits give low values. B-score at 10 µM. actives 0.84% (n = 340,000). AID 602410, 2012;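 active = B-score under library mean minus 4 SD, starting fluorescence ratio at most library mean plus 5 SD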;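 note: more negative B-score means stronger inhibition of thallium flux through KCNK3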
Target sequence (O14649 whole entry, looked up): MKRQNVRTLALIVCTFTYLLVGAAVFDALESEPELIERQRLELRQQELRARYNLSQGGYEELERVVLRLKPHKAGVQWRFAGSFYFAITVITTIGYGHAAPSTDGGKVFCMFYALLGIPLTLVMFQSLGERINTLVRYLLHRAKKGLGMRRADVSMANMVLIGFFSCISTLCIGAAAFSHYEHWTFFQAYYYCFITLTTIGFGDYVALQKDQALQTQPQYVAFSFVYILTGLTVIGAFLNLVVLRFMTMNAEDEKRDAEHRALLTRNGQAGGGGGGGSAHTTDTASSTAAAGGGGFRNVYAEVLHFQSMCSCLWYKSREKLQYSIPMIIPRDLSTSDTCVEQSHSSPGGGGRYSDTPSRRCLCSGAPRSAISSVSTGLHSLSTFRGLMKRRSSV
KCNQ1 block – inhibitors of human KCNQ1 channel, primary screen, cell-based, thallium flux, high-throughput; Potassium voltage-gated channel subfamily KQT member 1 (Homo sapiens), P51787; CHO-K1 KCNQ1, FluxOR thallium flux fluorescence; hits give high values; B-score at 10 µM; actives 1.3% (n = 310,000);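 active = compounds whose thallium flux B-score, printed positive for inhibition, exceeds three library SD while starting fluorescence stays within three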;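 note: channel opened by potassium depolarization with thallium stimulus after 20 min compound exposure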
Kir21 block – inhibitors of mouse Kir2.1 inward-rectifier potassium channel. Inward rectifier potassium channel 2 (Mus musculus), P35561. HEK293-Kir2.1, FluxOR thallium flux fluorescence; hits give low values. B-score at 10 µM. actives 0.85% (n = 310,000). AID 1672, 2009;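 active = fluorescence ratio B-score at or below minus 3 SD of library scores, with starting-brightness B-score within 2 SD, cut at about -4.2 in these data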;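 note: channel flux triggered by added potassium and thallium sulfate stimulus; B-score of peak minus minimum fluorescence over baseline after thallium stimulus; more negative B-score means stronger Kir2.1 block with less thallium influx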
hERG rescue – hERG rescue from dofetilide block, primary screen, cell-based, CHO-hERG, FluxOR thallium flux, dofetilide IC70 | dofetilide IC70 present | activation (rescue from dofetilide block), less the hit threshold, % at 10 µM | actives 0.51% (n = 310,000);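 active = activation above the mean of controls blocked by dofetilide plus 5 SD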;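 note: thallium influx through hERG after potassium depolarization seen as dye fluorescence rise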
Numbers stand for hits; n = inactive; x = not tested or not shown.

SMILES | KCNQ1 act | KCNK9 inh | KCNK3 block | KCNQ1 block | Kir21 block | hERG rescue
CCOC(=O)c1cc2c(=O)n3ccccc3nc2n(Cc2ccco2)c1=NC(=O)c1cccc(OC)c1 | n | n | n | 7 | n | n
NC(=O)c1cc(S(=O)(=O)N2CCCC2)ccc1OCCOc1ccccc1 | x | x | n | x | x | x
COc1ccc(Cn2nnnc2C(C(C)C)N(Cc2ccco2)Cc2cccs2)cc1 (stereo unspecified) | n | -7.55 | n | n | n | n
CN=C(C)c1c(O)c2ccccc2oc1=O | n | n | n | n | n | 4.9
CCN1CCN(S(=O)(=O)c2ccc(Cl)c(C(=O)Oc3ccc(CC(=O)OC)cc3)c2)CC1 | x | x | n | x | x | x
Clc1ccccc1CSc1nnc(-c2cccnc2)n1Cc1ccco1 | n | n | n | n | -4.44 | n
O=C(CSc1nc2ccccc2c(=O)n1CCCC(=O)N1CCCC1)NCc1ccco1 | n | n | n | n | n | n
Cc1cc(NC(=O)/C(C#N)=C\c2ccc(-c3ccc(SC(F)F)cc3)o2)n(-c2ccccc2)n1 | x | x | n | x | x | x
Cn1c(=N)n(CC(O)c2cccc3ccccc23)c2ccccc21 (stereo unspecified) | n | n | n | n | -4.4 | n
CCCC(=O)Nc1cccn(Cc2ccccc2Br)c1=O | n | n | n | n | n | n
COc1ccc(S(=O)(=O)N2CCCCCC2)cc1 | n | n | n | n | n | n
CCCCCC(=O)C(=O)c1ccc(O)cc1O | n | n | n | n | n | n
CN(C)NC1=CC(=[N+]2CCCC2)CC(C)(C)C1 | n | n | n | n | n | n
O=C(NCC1CCCO1)c1cc2c([nH]c3ccccc32)c(-c2cccc(Br)c2)n1 (stereo unspecified) | n | n | n | 11 | n | n
Cc1ccc(-c2nn(-c3ccccc3)cc2C2SCC(=O)N2Cc2ccccc2)o1 (stereo unspecified) | n | n | n | 7 | n | n
CC(=O)c1ccc(NC(=O)CSc2nnc(NC(=O)C3CC3)s2)cc1 | n | n | n | n | n | n
O=C(O)CN1C(=O)/C(=C/c2ccc(SCc3ccccc3)o2)SC1=S | x | x | n | x | x | x
Cc1c(N2C(=O)c3ccccc3C2=O)c(=O)n(-c2ccccc2)n1C | n | n | n | n | n | n
Cc1ccc(/C(O)=C/C(=O)C(=O)NNC(=O)C(O)(c2ccccc2)c2ccccc2)cc1 | 13 | n | n | n | n | n
CN(C(=O)COC(=O)CCC1CCCCC1)c1c(N)n(Cc2ccccc2)c(=O)[nH]c1=O | n | n | n | n | n | n
Nn1cnc2c(c1=O)C1(CCCCC1)Cc1ccccc1-2 | n | n | n | n | n | n
COc1cccc(CN(C)CC(=O)Nc2ccccc2N2CCOCC2)c1OC | n | n | n | n | n | 5.1
Cc1ccc(C)c2nc3sc(C(=O)N4CCOCC4)c(N)c3cc12 | n | n | n | n | n | n
O=C(N/N=C/c1coc2ccccc2c1=O)c1cccc([N+](=O)[O-])c1 | n | n | n | 7 | n | n
CCN(C(=O)CSc1nnnn1C)C1CCS(=O)(=O)C1 (stereo unspecified) | x | x | n | x | x | x
SMILES | KCNQ1 act | KCNK9 inh | KCNK3 block | KCNQ1 block | Kir21 block | hERG rescue
Oc1ccc(N=Nc2ccccc2)o1 | n | n | n | n | n | n
Cc1c(C(=O)c2no[n+]([O-])c2C(=O)c2cnn(C)c2C)cnn1C | n | n | n | 6 | n | n
CCCCNc1c(-c2cccc(-c3ccc(OC)cc3)c2)nc2ccc(C)cn12 | n | n | n | 7 | n | n
CCOc1cc(C2NC(=O)CCC2[N+](=O)[O-])cc(Br)c1OC (stereo unspecified) | n | n | n | n | n | n
Cc1ccc(C(=O)OCC(=O)NCc2cccc(Cl)c2)cc1S(=O)(=O)N1CCCCC1 | x | x | n | x | x | x
COCCCNC(=O)/C=C1\Sc2ccccc2N(Cc2ccccc2F)C1=O | n | n | n | n | n | n
C/C(=C\c1ccccc1)C(=O)Nc1ccc(S(=O)(=O)Nc2ncccn2)cc1 | n | n | n | n | n | n
CCCn1c(/C=C/c2ccccc2)nc2ccccc21 | n | n | n | n | n | n
CCN1CCN(CCNC(=O)c2ccc(/C=C3\Sc4ccccc4N(Cc4ccccc4F)C3=O)cc2)CC1 | n | n | n | 7 | -4.7 | n
CC(C)(C)NC(=O)CN(Cc1cccs1)C(=O)C1COc2ccccc2O1 (stereo unspecified) | n | n | n | 6 | n | n
O=C1CCCc2nc(N3CCN(C(=O)c4ccco4)CC3)ncc21 | n | n | n | n | n | n
Cc1noc(C)c1S(=O)(=O)Nc1cccc(C(F)(F)F)c1 | n | n | n | 6 | n | n
COCc1c(C(=O)NCCOc2ccc(Cl)cc2)oc2ccccc12 | x | x | -8.9 | x | x | x
Cn1cccc1/C=N/n1c(-c2ccc(C(C)(C)C)cc2)n[nH]c1=S | n | -7.7 | n | n | n | n
NS(=O)(=O)c1cccc(NC(=O)c2cccs2)c1 | n | n | n | n | n | n
CCCCCC/C(C)=C1/SC(=S)NC1=O | 126 | n | n | n | n | 59
CSc1ccc(CN(C)C(=O)C(Cc2ccccc2)NC(=O)c2ccccc2)cc1 (stereo unspecified) | n | n | n | n | n | n
C=CCN(CC=C)C(=S)NC(=O)/C=C/c1ccc(OC)cc1 | n | n | n | n | n | 12
Cc1ccc(C)c(/C=C/C(=O)c2ccccc(=O)c2O)c1 | 27 | n | n | n | n | 18.2
CN(Cc1nc(-c2cccnc2)no1)S(=O)(=O)c1ccc2ccccc2c1 | n | n | n | n | -4.8 | n
CCOC(=O)c1c(CSc2ccccc2)n(C)c2ccc(O)c(CN3CCOCC3)c12 | n | n | n | n | -5.4 | n
O=C(C1CCOCC1)N1CCCC(N2CCN(c3ccc(F)cc3)CC2)C1 (stereo unspecified) | n | n | n | n | n | n
O=C(Nc1nccs1)c1c(O)c2cccc3c2n(c1=O)CCC3 | n | n | x | 6 | n | n
CCOC(=O)c1sc(NC(=O)CCN2CCN(C)CC2)c(C(=O)OCC)c1C | n | n | n | n | -5.5 | n
CCOc1ccc(/C=N/NC(=O)NC23CC4CC(CC(C4)C2)C3)cc1O | n | n | n | 9 | n | n
O=C(Nc1cccc2cccnc12)c1ccc(Cl)cc1Cl | n | n | n | n | n | n
CC(C)C(c1nnnn1Cc1ccccc1)N(Cc1ccco1)Cc1cccs1 (stereo unspecified) | n | n | n | n | n | n
